In ChEMBL document CHEMBL3856286, “Halogenated naphthochalcones and structurally related naphthopyrazolines with antitumor activity” (Bioorg Med Chem Lett, 2016):
Active and inactive are the calls of the source. The rule behind the calls is not given here.

Columns and labels:
[1] = (§1) Growth inhibition of human HT-29 cells after 72 hrs by MTT assay; format: functional, cell-based; conditions: HT-29, 72 h
HT-29 = assay: as §1; format: functional, cell-based
[2] = (§2) Growth inhibition of human HCT116 cells after 72 hrs by MTT assay; format: functional, cell-based; conditions: HCT-116, 72 h
HCT-116 = assay: as §2; format: functional, cell-based
[3] = (§3) Growth inhibition of human 518A2 cells after 72 hrs by MTT assay; format: functional, cell-based; conditions: 518A2, 72 h
518A2 [4] = assay: as §3; format: functional, cell-based
[5] = (§4) Growth inhibition of human MCF7/Topo cells after 72 hrs by MTT assay; format: functional, cell-based
MCF7/Topo = assay: as §4; format: functional, cell-based
[6] = (§5) Growth inhibition of human PANC1 cells after 72 hrs by MTT assay; format: functional, cell-based; conditions: PANC-1, 72 h
PANC-1 = assay: as §5; format: functional, cell-based
[7] = (§6) Growth inhibition of human KB-V1/Vbl cells after 72 hrs by MTT assay; format: functional
KB-V1/Vbl = assay: as §6; format: functional
[8] = Cell cycle arrest in human HT-29 cells assessed as accumulation in G2/M phase at 15 uM after 24 hrs by propidium iodide staining based flow cytometry; format: functional
Outline: (§7)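 HT-29 colon carcinoma cells treated 24 h with 15 µM compound or DMSO (control); propidium iodide staining, flow cytometry for cell-cycle phase distribution and sub-G1 fraction. Means ± SD of three independent experiments.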

[9] = Cell cycle arrest in human HT-29 cells assessed as decrease in G1 phase at 15 uM after 24 hrs by propidium iodide staining based flow cytometry; format: functional; outline: as §7
[10] = target: T1, Broad substrate specificity ATP-binding cassette transporter ABCG2 (Homo sapiens, UniProt Q9UNQ0); assay: Inhibition of BCRP in human MCF7/Topo cells assessed as mitoxantrone accumulation preincubated for 10 mins followed by mitoxantrone addition measured after 30 mins by fluorescence assay; format: cell-based
T1 sequence (Q9UNQ0 whole entry): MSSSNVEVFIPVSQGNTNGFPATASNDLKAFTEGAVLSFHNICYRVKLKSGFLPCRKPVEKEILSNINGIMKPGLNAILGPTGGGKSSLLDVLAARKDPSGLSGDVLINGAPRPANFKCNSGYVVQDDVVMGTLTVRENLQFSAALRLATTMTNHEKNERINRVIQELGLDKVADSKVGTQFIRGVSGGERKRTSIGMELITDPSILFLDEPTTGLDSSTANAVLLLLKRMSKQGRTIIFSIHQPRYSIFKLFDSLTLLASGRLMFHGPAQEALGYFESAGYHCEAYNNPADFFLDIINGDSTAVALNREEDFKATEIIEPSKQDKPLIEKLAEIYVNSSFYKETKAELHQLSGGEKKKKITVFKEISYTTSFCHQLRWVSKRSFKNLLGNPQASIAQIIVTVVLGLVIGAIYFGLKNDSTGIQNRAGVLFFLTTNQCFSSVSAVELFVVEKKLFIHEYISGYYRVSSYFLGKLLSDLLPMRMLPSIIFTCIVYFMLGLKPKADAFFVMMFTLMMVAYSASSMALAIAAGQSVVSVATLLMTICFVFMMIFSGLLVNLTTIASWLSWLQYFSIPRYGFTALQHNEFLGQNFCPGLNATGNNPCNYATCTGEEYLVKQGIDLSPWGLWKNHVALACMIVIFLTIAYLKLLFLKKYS
Outline: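 MCF-7/Topo breast cancer cells (BCRP-overexpressing) exposed to compounds at 0–100 µM, or fumitremorgin C 0.1–100 µM as reference inhibitor, for 30 min with mitoxantrone as fluorescent BCRP substrate. Mitoxantrone fluorescence taken as measure of inhibition; IC50 from dose–response curves; mean ± SD of three independent experiments.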

[11] = target: ATP-dependent translocase ABCB1 (Homo sapiens, UniProt P08183); assay: Inhibition of P-gp in human KB-V1/Vbl cells assessed as calcein-AM accumulation preincubated for 15 mins followed by calcein-AM addition measured after 15 mins by fluorescence assay; format: cell-based
P-gp (ABCB1) = P-gp (ABCB1) (Homo sapiens, UniProt P08183); assay: Potency index, ratio of verapamil IC50 to compound IC50 for P-gp in human KB-V1/Vbl cells; format: cell-based; conditions: read-out: Ratio IC50
Sus scrofa = species: Sus scrofa; assay: Inhibition of pig brain tubulin polymerization at 5 uM measured every 20 sec for 2 hrs by turbidimetric method
518A2 [12] = assay: Inhibition of tubulin polymerization in human 518A2 cells assessed as increase in detergent soluble tubulin heterodimers at 5 to 50 uM after 4 hrs by Western blot analysis; format: cell-based
Outline: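 518A2 melanoma cells treated 4 h with a range of concentrations; detergent-insoluble (polymeric tubulin) lysate fraction separated by centrifugation, run on SDS–PAGE, immunoblotted for alpha-tubulin (55 kDa); densitometry from at least two independent experiments (mean ± SD).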

518A2 [13] = assay: Induction of apoptosis in human 518A2 cells assessed as DNA fragmentation at 25 uM after 24 hrs by TUNEL based flow cytometry; format: functional, cell-based
Outline: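 518A2 melanoma cells treated 24 h; DNA fragmentation detected by TUNEL labelling and quantified by flow cytometry against untreated controls.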

518A2 [14] = assay: Induction of apoptosis in human 518A2 cells assessed as DNA ladder formation at 50 uM after 24 hrs by ethidium bromide staining based agarose gel electrophoresis; format: functional, cell-based
518A2 [15] = assay: Binding affinity to tubulin in human 518A2 cells assessed as effect on F-actin cytoskeleton by measuring increase in stress fibres at 10 uM after 24 hrs by phalloidin 488/DAPI staining based fluorescence microscopic analysis; format: cell-based
Outline: (§8)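 518A2 melanoma cells treated 24 h at 10 µM or 5 µM; F-actin fluorescently stained and cytoskeletal organisation, including stress-fibre formation, compared with untreated controls by fluorescence microscopy.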

518A2 [16] = assay: Binding affinity to tubulin in human 518A2 cells assessed as effect on F-actin cytoskeleton by measuring increase in stress fibres at 5 uM after 24 hrs by phalloidin 488/DAPI staining based fluorescence microscopic analysis; format: cell-based; outline: as §8

Chain of P-gp (ABCB1) (P08183 whole entry): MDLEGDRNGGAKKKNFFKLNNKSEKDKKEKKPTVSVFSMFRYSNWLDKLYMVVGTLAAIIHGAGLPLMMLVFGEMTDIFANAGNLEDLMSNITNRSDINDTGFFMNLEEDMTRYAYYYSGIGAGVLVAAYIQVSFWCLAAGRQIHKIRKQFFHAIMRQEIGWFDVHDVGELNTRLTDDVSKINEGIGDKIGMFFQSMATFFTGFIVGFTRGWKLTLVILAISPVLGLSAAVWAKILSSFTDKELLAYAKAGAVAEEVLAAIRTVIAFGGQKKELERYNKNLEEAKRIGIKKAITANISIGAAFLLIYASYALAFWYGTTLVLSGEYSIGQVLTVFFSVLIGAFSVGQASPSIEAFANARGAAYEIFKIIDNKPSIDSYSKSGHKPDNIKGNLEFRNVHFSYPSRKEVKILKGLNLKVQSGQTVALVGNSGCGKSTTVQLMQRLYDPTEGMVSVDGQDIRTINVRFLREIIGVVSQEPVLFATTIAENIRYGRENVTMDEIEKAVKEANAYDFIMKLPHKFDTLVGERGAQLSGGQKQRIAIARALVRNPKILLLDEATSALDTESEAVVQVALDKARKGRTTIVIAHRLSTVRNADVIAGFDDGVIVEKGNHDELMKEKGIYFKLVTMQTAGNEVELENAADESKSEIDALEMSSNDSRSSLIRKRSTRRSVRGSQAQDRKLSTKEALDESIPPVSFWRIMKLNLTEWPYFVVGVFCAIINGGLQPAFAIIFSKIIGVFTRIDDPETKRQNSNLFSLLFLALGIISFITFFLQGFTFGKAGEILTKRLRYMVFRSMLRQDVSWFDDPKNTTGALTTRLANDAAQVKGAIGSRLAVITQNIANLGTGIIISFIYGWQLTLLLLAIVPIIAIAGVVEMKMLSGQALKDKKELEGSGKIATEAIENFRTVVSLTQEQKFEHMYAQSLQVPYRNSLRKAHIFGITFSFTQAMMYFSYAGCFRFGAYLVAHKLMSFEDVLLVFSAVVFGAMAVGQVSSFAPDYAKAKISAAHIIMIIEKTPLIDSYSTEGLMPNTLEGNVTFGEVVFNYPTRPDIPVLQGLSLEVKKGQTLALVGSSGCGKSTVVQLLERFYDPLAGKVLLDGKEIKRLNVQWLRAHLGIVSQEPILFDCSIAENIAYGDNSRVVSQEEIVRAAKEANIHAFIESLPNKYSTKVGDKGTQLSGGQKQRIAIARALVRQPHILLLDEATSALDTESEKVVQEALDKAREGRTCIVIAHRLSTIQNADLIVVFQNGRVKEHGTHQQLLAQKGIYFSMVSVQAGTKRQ
Chain of ATP-dependent translocase ABCB1 (P08183 whole entry): as above

With `COc1cc(C2CC(c3ccc4ccccc4c3)=NN2C(C)=O)cc(I)c1OC` (configuration not stated) the IC50 [1] was 2.3 µM, the “growth inhibition (GI)” value (HT-29) was “Dose-dependent effect” and the IC50 [2] was 1.6 µM. For the same molecule, the “growth inhibition (GI)” value (HCT-116) was “Dose-dependent effect”, the IC50 [3] was 3.8 µM and the “growth inhibition (GI)” value (518A2 [4]) was “Dose-dependent effect”. The IC50 [5] was 2.5 µM, the “growth inhibition (GI)” value (MCF7/Topo) was “Dose-dependent effect” and the IC50 [6] was 1.1 µM. For the same molecule, the “growth inhibition (GI)” value (PANC-1) was “Dose-dependent effect”, the IC50 [7] was 1.9 µM and the “growth inhibition (GI)” value (KB-V1/Vbl) was “Dose-dependent effect”. For the same molecule, the Activity [8] was “Active”, the Activity [9] was “Active” and the IC50 [10] was 7.1 µM. The IC50 [11] was 16.3 µM, the selectivity ratio (P-gp (ABCB1)) was 4 to 5 and the inhibition (Sus scrofa) was “Active”. For the same molecule, the inhibition (518A2 [12]) was “Active”.

With `COc1cc(/C=C/C(=O)c2ccc3ccccc3c2)cc(Br)c1OC` the IC50 [1] was 22.8 µM, the “growth inhibition (GI)” value (HT-29) was “Dose-dependent effect” and the IC50 [2] was 11.2 µM. The “growth inhibition (GI)” value (HCT-116) was “Dose-dependent effect”, the IC50 [3] was 20.2 µM and the “growth inhibition (GI)” value (518A2 [4]) was “Dose-dependent effect”. The IC50 [5] was 2.3 µM, the “growth inhibition (GI)” value (MCF7/Topo) was “Dose-dependent effect” and the IC50 [6] was 9.3 µM. For the same molecule, the “growth inhibition (GI)” value (PANC-1) was “Dose-dependent effect”, the IC50 [7] was 10.5 µM and the “growth inhibition (GI)” value (KB-V1/Vbl) was “Dose-dependent effect”. The Activity [8] was “Active”, the Activity [9] was “Active” and the IC50 [10] was 4.9 µM. It also gave an IC50 [11] of over 500 µM.

In the case of `COc1cc(/C=C/C(=O)c2ccc3ccccc3c2)cc(Cl)c1OC`, the IC50 [1] is reported as 23.9 µM, the “growth inhibition (GI)” value (HT-29) is reported as “Dose-dependent effect” and the IC50 [2] is reported as 12.9 µM. The “growth inhibition (GI)” value (HCT-116) was “Dose-dependent effect”, the IC50 [3] was 16.4 µM and the “growth inhibition (GI)” value (518A2 [4]) was “Dose-dependent effect”. For the same molecule, the IC50 [5] was 1.5 µM, the “growth inhibition (GI)” value (MCF7/Topo) was “Dose-dependent effect” and the IC50 [6] was 10.3 µM. For the same molecule, the “growth inhibition (GI)” value (PANC-1) was “Dose-dependent effect”, the IC50 [7] was 13.1 µM and the “growth inhibition (GI)” value (KB-V1/Vbl) was “Dose-dependent effect”. For the same molecule, the Activity [8] was “Active”, the Activity [9] was “Active” and the IC50 [10] was 8.7 µM. For the same molecule, the IC50 [11] was over 500 µM, the Activity (518A2 [13]) was “Active” and the Activity (518A2 [14]) was “Active”. For the same molecule, the inhibition (Sus scrofa) was “Active”, the inhibition (518A2 [12]) was “Active” and the Activity (518A2 [15]) was “Active”.

In the case of `COc1cc(C2CC(c3ccc4ccccc4c3)=NN2C(C)=O)cc(Cl)c1OC` (configuration not stated), the IC50 [1] is reported as 3.5 µM, the “growth inhibition (GI)” value (HT-29) is reported as “Dose-dependent effect” and the IC50 [2] is reported as 3.8 µM. The “growth inhibition (GI)” value (HCT-116) was “Dose-dependent effect”, the IC50 [3] was 4.6 µM and the “growth inhibition (GI)” value (518A2 [4]) was “Dose-dependent effect”. For the same molecule, the IC50 [5] was 2.1 µM, the “growth inhibition (GI)” value (MCF7/Topo) was “Dose-dependent effect” and the IC50 [6] was 3.1 µM. For the same molecule, the “growth inhibition (GI)” value (PANC-1) was “Dose-dependent effect”, the IC50 [7] was 4.7 µM and the “growth inhibition (GI)” value (KB-V1/Vbl) was “Dose-dependent effect”. The Activity [8] was “Active”, the Activity [9] was “Active” and the IC50 [10] was 7.4 µM. The IC50 [11] was 12.1 µM, the selectivity ratio (P-gp (ABCB1)) was 4 to 5 and the inhibition (Sus scrofa) was “Active”. The inhibition (518A2 [12]) was “Active” and the Activity (518A2 [16]) was “Active”.

For `COc1cc(/C=C/C(=O)c2ccc3ccccc3c2)cc(I)c1OC`, the IC50 [1] was 13.3 µM, the “growth inhibition (GI)” value (HT-29) was “Dose-dependent effect” and the IC50 [2] was 14.4 µM. For the same molecule, the “growth inhibition (GI)” value (HCT-116) was “Dose-dependent effect”, the IC50 [3] was 18.1 µM and the “growth inhibition (GI)” value (518A2 [4]) was “Dose-dependent effect”. For the same molecule, the IC50 [5] was 1.3 µM, the “growth inhibition (GI)” value (MCF7/Topo) was “Dose-dependent effect” and the IC50 [6] was 10.4 µM. For the same molecule, the “growth inhibition (GI)” value (PANC-1) was “Dose-dependent effect”, the IC50 [7] was 16.5 µM and the “growth inhibition (GI)” value (KB-V1/Vbl) was “Dose-dependent effect”. For the same molecule, the Activity [8] was “Active”, the Activity [9] was “Active” and the IC50 [10] was 7.8 µM. For the same molecule, the IC50 [11] was over 500 µM, the inhibition (Sus scrofa) was “Active” and the inhibition (518A2 [12]) was “Active”.

`COc1ccc2c3c([nH]c2c1)[C@H](C=C(C)C)N1C(=O)[C@@H]2CCCN2C(=O)[C@@H]1C3` [FUMITREMORGIN] showed an IC50 [10] of 0.96 µM.

With `COc1cc(C2CC(c3ccc4ccccc4c3)=NN2C(C)=O)cc(Br)c1OC` (configuration not stated) the IC50 [1] was 2.5 µM, the “growth inhibition (GI)” value (HT-29) was “Dose-dependent effect” and the IC50 [2] was 2.7 µM. The “growth inhibition (GI)” value (HCT-116) was “Dose-dependent effect”, the IC50 [3] was 3.8 µM and the “growth inhibition (GI)” value (518A2 [4]) was “Dose-dependent effect”. For the same molecule, the IC50 [5] was 2.6 µM, the “growth inhibition (GI)” value (MCF7/Topo) was “Dose-dependent effect” and the IC50 [6] was 1.5 µM. The “growth inhibition (GI)” value (PANC-1) was “Dose-dependent effect”, the IC50 [7] was 2.2 µM and the “growth inhibition (GI)” value (KB-V1/Vbl) was “Dose-dependent effect”. For the same molecule, the Activity [8] was “Active”, the Activity [9] was “Active” and the IC50 [10] was 8.9 µM. The IC50 [11] was 12.6 µM and the selectivity ratio (P-gp (ABCB1)) was 4 to 5.

In the case of `COc1cc(/C=C/C(=O)c2ccc3ccccc3c2)cc(OC)c1OC`, the IC50 [1] is reported as 28.1 µM, the “growth inhibition (GI)” value (HT-29) is reported as “Dose-dependent effect” and the IC50 [2] is reported as 13.7 µM. For the same molecule, the “growth inhibition (GI)” value (HCT-116) was “Dose-dependent effect”, the IC50 [3] was 22.9 µM and the “growth inhibition (GI)” value (518A2 [4]) was “Dose-dependent effect”. For the same molecule, the IC50 [5] was 5.6 µM, the “growth inhibition (GI)” value (MCF7/Topo) was “Dose-dependent effect” and the IC50 [6] was 13.3 µM. For the same molecule, the “growth inhibition (GI)” value (PANC-1) was “Dose-dependent effect”, the IC50 [7] was 13.9 µM and the “growth inhibition (GI)” value (KB-V1/Vbl) was “Dose-dependent effect”. For the same molecule, the Activity [8] was “Active”, the Activity [9] was “Active” and the IC50 [10] was 2.4 µM. The IC50 [11] was 13 µM, the selectivity ratio (P-gp (ABCB1)) was 4 to 5 and the Activity (518A2 [13]) was “Active”. For the same molecule, the Activity (518A2 [14]) was “Active” and the Activity (518A2 [15]) was “Active”.
